In ChEMBL document CHEMBL6177921, “Enhancing the antimycobacterial efficacy of pyridine-4-carbohydrazide: linkage to additional antimicrobial agents via oxocarboxylic acids” (RSC Med Chem, 2025):
In brackets after ≈: the same amount, converted by molar mass.

How the values were obtained:
Mycobacterium kansasii [1] = test: Antimycobacterial activity against INH/RIF/rifabutin/OFX/EMB Mycobacterium kansasii CNCTC 6509/96 clinical isolate assessed as bacterial growth inhibition incubated for 7 days by two-fold serial dilution method; format: functional; conditions: CNCTC 6509/96, 168 h, time 7 day
Outline: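 Šula's liquid semisynthetic medium; M. kansasii clinical isolate 6509/96 used at stock dilution 10−4, final ~1.5 × 10^5 CFU mL−1. Two-fold dilutions ran 1000–1 μM with final DMSO 1.0% (v/v). MIC was read visually as complete growth inhibition after 7, 14 and 21 days.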

[2] = Hemolytic activity in human Red blood cells assessed as effect of lipid bilayer membrane incubated for 1 hr by absorbance based spectrophotometric analysis; format: toxicity, cell-based; conditions: erythrocyte
Outline: (§1)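 Human erythrocyte suspension mixed 1:1 with compound in Hartmann's solution at final 125 μM, final DMSO 1.0% (v/v), 37 °C for 1 h. After centrifugation, released haemoglobin in the supernatant was read at 405 nm. Negative control was hRBCs with 1.0% DMSO; positive control was hRBCs sonicated for 1 min.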

[3] = test system: Mycobacterium tuberculosis; test: Antimycobacterial activity against multidrug sensitive Mycobacterium tuberculosis H37Rv CNCTC 331/88 assessed as bacterial growth inhibition incubated for 14 days by two-fold serial dilution method; format: functional; conditions: H37Rv CNCTC 331/88, 336 h, time 14 day
Mycobacterium avium [4] = test: Antimycobacterial activity against INH/RIF/rifabutin/OFX/EMB resistant Mycobacterium avium CNCTC 330/88 assessed as bacterial growth inhibition incubated for 21 days by two-fold serial dilution method; format: functional; conditions: CNCTC 330/88, 504 h, time 21 day
Outline: (§2)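 M. avium CNCTC 330/88 (stock suspension dilution 10−5) grown in Šula's semisynthetic liquid medium; two-fold serial dilutions 1000 to 1 μM from DMSO stocks (final DMSO 1.0% v/v); final load 1.5 × 10^5 CFU mL−1; MIC read visually as lowest concentration giving complete growth inhibition after 14 and 21 days.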

[5] = test system: Mycobacterium tuberculosis; test: Antimycobacterial activity against Mycobacterium tuberculosis H37Rv CNCTC 331/88 assessed as bacterial growth inhibition incubated for 21 days by two fold serial dilution method; format: functional; conditions: H37Rv CNCTC 331/88, 504 h, time 21 day
Mycobacterium kansasii [6] = test: Antimycobacterial activity against multi-drug resistant Mycobacterium kansasii clinical isolate CNCTC 6509/96 assessed as bacterial growth inhibition incubated for 21 days by two-fold serial dilution method; format: functional; conditions: CNCTC 6509/96, 504 h, time 21 day
Outline: (§3)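 M. kansasii clinical isolate 6509/96 (stock dilution 10−4) in Šula's semisynthetic liquid medium; two-fold serial dilutions 1000 to 1 μM, DMSO final 1.0% v/v; final load 1.5 × 10^5 CFU mL−1; MIC read visually as complete growth inhibition at 7, 14 and 21 days.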

Mycobacterium kansasii [7] = test: Antimycobacterial activity against multi-drug resistant Mycobacterium kansasii CNCTC 6509/96 clinical isolate assessed as bacterial growth inhibition incubated for 14 days by two-fold serial dilution method; format: functional; conditions: CNCTC 6509/96, 336 h, time 14 day; outline: as §3
Mycobacterium avium [8] = test: Antimycobacterial activity against INH/RIF/rifabutin/OFX/EMB resistant Mycobacterium avium CNCTC 330/88 assessed as bacterial growth inhibition incubated for 14 days by two-fold serial dilution method; format: functional; conditions: CNCTC 330/88, 336 h, time 14 day; outline: as §2
[9] = test system: Staphylococcus epidermidis; test: Antibacterial activity against Staphylococcus epidermidis ATCC 12228 assessed as bacterial growth inhibition incubated for 24 to 48 hrs by broth microdilution method; format: functional; conditions: time 24-48 hrs
Outline: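 Broth microdilution in cation-adjusted Mueller-Hinton broth, adapted from EUCAST. Compounds were tested at 0.98–500 μM with final DMSO ≤1.0% (v/v). Inoculum came from 16–24 h cultures, final ~5 × 10^5 CFU mL−1. Plates were incubated statically, dark and humidified, at 35 ± 2 °C. MIC was read by eye at 24 and 48 h as the lowest concentration with no visible growth.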

[10] = Hemolytic activity in human Red blood cells assessed as hemolysis rate incubated for 1 hr by absorbance based spectrophotometric analysis relative to control; format: toxicity, cell-based, Erythrocyte; conditions: read-out: Activity; outline: as §1

| Compound | MIC (Mycobacterium kansasii [1]) [µM] | Activity [2] | MIC [3] [µM] | MIC (Mycobacterium avium [4]) [µM] | MIC [5] [µM] | MIC (Mycobacterium kansasii [6]) [µM] | MIC (Mycobacterium kansasii [7]) [µM] | MIC (Mycobacterium avium [8]) [µM] | MIC [9] [µM] | hemolysis at 1 h [10] [%] |
| --- | --- | --- | --- | --- | --- | --- | --- | --- | --- | --- |
| C/C(=N\NC(=O)c1ccncc1)C(=O)Nc1ccc(Sc2ccc([N+](=O)[O-])cc2)cc1 | 1 (≈ 0.435 µg/mL) | Non-toxic | 0.25 (≈ 0.109 µg/mL) | 500 (≈ 218 µg/mL) | 0.25 (≈ 0.109 µg/mL) | 2 (≈ 0.871 µg/mL) | 1 (≈ 0.435 µg/mL) | 500 (≈ 218 µg/mL) |  |  |
| C/C(=N\NC(=O)c1ccncc1)C(=O)NNC(N)=S | 16 (≈ 4.49 µg/mL) |  | 1 (≈ 0.28 µg/mL) | 1000 (≈ 280 µg/mL) | 2 (≈ 0.561 µg/mL) | 32 (≈ 8.97 µg/mL) | 32 (≈ 8.97 µg/mL) | 1000 (≈ 280 µg/mL) | 125 (≈ 35 µg/mL) |  |
| COC(=O)c1ccc(NC(=O)/C(C)=N/NC(=O)c2ccncc2)cc1O | 8 (≈ 2.85 µg/mL) |  | 0.5 (≈ 0.178 µg/mL) | ≥ 1000 | 0.5 (≈ 0.178 µg/mL) | 16 (≈ 5.7 µg/mL) | 16 (≈ 5.7 µg/mL) | ≥ 1000 | 125 (≈ 44.5 µg/mL) |  |
| COc1nc2ccc(Br)cc2cc1[C@@H](c1ccccc1)[C@@](O)(CCN(C)C)c1cccc2ccccc12 [BEDAQUILINE] |  | Toxic |  |  |  |  |  |  |  |  |
| CC[C@@H](CO)NCCN[C@@H](CC)CO [ETHAMBUTOL] |  |  |  |  |  |  |  |  |  | 0.01 |
| NNC(=O)c1ccncc1 [ISONIAZID] | 8 (≈ 1.1 µg/mL) |  | 1 (≈ 0.137 µg/mL) | > 250 | 1 (≈ 0.137 µg/mL) | 16 (≈ 2.19 µg/mL) | 8 (≈ 1.1 µg/mL) | > 250 |  | 0.01 |
| NC(=O)c1cnccn1 [PYRAZINAMIDE] |  |  |  |  |  |  |  |  |  | 0.01 |
| CO[C@H]1/C=C/O[C@@]2(C)Oc3c(C)c(O)c4c(O)c(c(/C=N/N5CCN(C)CC5)c(O)c4c3C2=O)NC(=O)/C(C)=C\C=C\[C@H](C)[C@H](O)[C@@H](C)[C@@H](O)[C@@H](C)[C@H](OC(C)=O)[C@@H]1C [RIFAMPIN] |  |  |  |  |  |  |  |  |  | 0.01 |
